Molecules are shown by their SMILES.

This note sets out measurements from ChEMBL document CHEMBL3045116, “Synthesis and biological evaluation of 2-(5-substituted-1-((diethylamino)methyl)-2-oxoindolin-3-ylidene)-N-substituted-hydrazinecarbothioamides” (Med Chem Res, 2013).

Data set [1] relates to Vesicular stomatitis virus. Briefly: Antiviral activity against Vesicular stomatitis virus infected human HeLa cells assessed as reduction of virus-induced cytopathic effect after 3 days by colorimetric formazan-based MTS assay. Particulars: 72 h. Type of data set: functional, organism-based. Summed up:
(§1)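 Confluent cell monolayers were infected with 100 CCID50 of virus, and serial dilutions of compound were added at the time of infection.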
A general note: Damage to the host cells serves as the signal in cytopathic effect assays.

In another data set the test system is HeLa. Briefly: (§2) Cytotoxicity against Homo sapiens (human) HeLa cells assessed as change in cellular morphology. The format is cell-based. The settings on record: hela. Summed up:
(§3)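 Uninfected cells were exposed to compound in parallel with the antiviral cultures. The read-out is the minimum cytotoxic concentration that causes a microscopically detectable alteration of normal cell morphology.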

The nature of data set [2]: as §2. The format is cell-based. Particulars: HeLa cells. Summed up:
as §3

For the next data set, the system named is Candida albicans. Briefly: Antifungal activity against Candida albicans assessed as growth inhibition at 50 ug/ml by cup-plate method (reference value: 8 to 10 mm). The format is functional. The settings on record: read-out: DIZ.
Another data set concerns Human alphaherpesvirus 2. The experiment in a line: Antiviral activity against Human herpesvirus 2 strain G infected human HEL cells assessed as reduction of virus-induced cytopathic effect after 3 days by colorimetric formazan-based MTS assay. The settings on record: Human alphaherpesvirus 2, strain G, 72 h. The format is functional, organism-based. Summed up:
as §1

A further data set relates to Proteus vulgaris. The experiment in a line: Antibacterial activity against Proteus vulgaris assessed as growth inhibition at 50 ug/ml by cup-plate method (reference value: 8 to 10 mm). The format is functional. Particulars: read-out: DIZ.
Another data set relates to L1210. The experiment in a line: Cytotoxicity against Mus musculus (mouse) L1210 cells assessed as growth inhibition after 48 hr by coulter counter analysis. Particulars: L1210, 48 h. Type of data set: functional, cell-based. Summed up:
(§4)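 Cells in growth medium were allowed to proliferate with variable compound amounts at 37 °C in a humidified CO2 atmosphere. Incubation ran 48 h for L1210, 72 h for CEM and 96 h for HeLa. Cells were then counted with a Coulter counter.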

The test system of data set [3] is Feline infectious peritonitis virus. Briefly: Antiviral activity against Feline Infectious peritonitis virus infected cat CRFK cells assessed as reduction of virus-induced cytopathic effect after 3 days by colorimetric formazan-based MTS assay. Type of data set: functional, organism-based. Particulars: Alphacoronavirus 1, CRFK, 72 h. Summed up:
as §1

Data set [4] in a line: Cytotoxicity against Felis catus (cat) CRFK cells assessed as change in cellular morphology. Type of data set: cell-based. Summed up:
as §3

For a further data set, the system named is Felid alphaherpesvirus 1. The experiment in a line: Antiviral activity against Felid herpesvirus 1 infected cat CRFK cells assessed as reduction of virus-induced cytopathic effect after 3 days by colorimetric formazan-based MTS assay. The format is functional, organism-based. Particulars: Felid alphaherpesvirus 1, CRFK, 72 h. Summed up:
(§5)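 Cells grown to confluency in 96-well plates ([…], Vero for lines 9–10) were infected with 100 CCID50 of virus, and serial compound dilutions were added at infection. Plates were incubated at 37 °C for 3 days, until complete CPE appeared in untreated virus controls.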

For another data set, the system named is Aspergillus niger. The experiment in a line: Antifungal activity against Aspergillus niger assessed as growth inhibition at 50 ug/ml by cup-plate method (reference value: 8 to 10 mm). The format is functional. The settings on record: read-out: DIZ.
In another data set the test system is MDCK. Briefly: (§6) Cytotoxicity against MDCK cells assessed as change in cellular morphology. Type of data set: cell-based, Canis lupus familiaris. Particulars: dog, mdck. Summed up:
as §3

The nature of data set [5]: as §6. The format is cell-based, Canis lupus familiaris. Particulars: dog, MDCK cells. Summed up:
as §3

The next data set relates to Bacillus subtilis. The experiment in a line: Antibacterial activity against Bacillus subtilis assessed as growth inhibition at 50 ug/ml by cup-plate method (reference value: 8 to 10 mm). Type of data set: functional. The settings on record: read-out: DIZ.
In a further data set the test system is Influenza B virus. Briefly: Antiviral activity against Influenza B virus infected in MDCK cells assessed as reduction of virus-induced cytopathic effect after 3 days by colorimetric formazan-based MTS assay. The format is functional, organism-based. The settings on record: 72 h. Summed up: as §1
Another data set has as its system Human respirovirus 3. Briefly: Antiviral activity against Human parainfluenza virus 3 infected African green monkey Vero cells assessed as reduction of virus-induced cytopathic effect after 3 days by colorimetric formazan-based MTS assay. The format is functional, organism-based. Particulars: Human respirovirus 3, Vero, 72 h. Summed up:
as §5

The nature of data set [6]: Inhibition of beta lactamase assessed as time for decolorization of iodine (reference value: 79.5 secs).
Data set [7] in a line: Inhibition of beta lactamase assessed as increase in time taken for iodine decolorization relative to control. More on the design: concentration or dose not given beside the values. Particulars: concentration not given here.
Data set [8] in a line: Cytotoxicity against Homo sapiens (human) HEL cells assessed as change in cellular morphology. Type of data set: cell-based.
The subject of data set [9] is Coxsackievirus B4. Briefly: Antiviral activity against Human coxsackievirus B4 infected human HeLa cells assessed as reduction of virus-induced cytopathic effect after 3 days by colorimetric formazan-based MTS assay. Type of data set: functional, organism-based. The settings on record: Enterovirus B, 72 h. Summed up: as §1
The subject of data set [10] is Mammalian orthoreovirus 1. The experiment in a line: Antiviral activity against Mammalian orthoreovirus 1 infected African green monkey Vero cells assessed as reduction of virus-induced cytopathic effect after 3 days by colorimetric formazan-based MTS assay. The format is functional, organism-based. Particulars: Mammalian orthoreovirus 1, Vero, 72 h. Summed up: as §5

In data set [11] the test system is Human alphaherpesvirus 1. The experiment in a line: Antiviral activity against Human herpesvirus 1 strain KOS infected human HEL cells assessed as reduction of virus-induced cytopathic effect after 3 days by colorimetric formazan-based MTS assay. Particulars: Human alphaherpesvirus 1, KOS, 72 h. Type of data set: functional, organism-based. Summed up:
as §1

Data set [12] relates to Human alphaherpesvirus 1. Briefly: Antiviral activity against acyclovir-resistant thymidine kinase negative Human herpesvirus 1 strain KOS infected human HEL cells assessed as reduction of virus-induced cytopathic effect after 3 days by colorimetric formazan-based MTS assay. Particulars: Human alphaherpesvirus 1, KOS, 72 h. Type of data set: functional, organism-based. Summed up:
as §1

The nature of data set [13]: Cytotoxicity against Chlorocebus aethiops (African green monkey) Vero cells assessed as change in cellular morphology. Type of data set: cell-based. The settings on record: chlorocebus sabaeus.
The next data set concerns Influenza A virus. Briefly: Antiviral activity against Unidentified Influenza A virus (H1N1) infected MDCK cells assessed as reduction of virus-induced cytopathic effect after 3 days by colorimetric formazan-based MTS assay. The format is functional, organism-based. The settings on record: 72 h. Summed up:
as §1

For a further data set, the system named is Influenza A virus H3N2. The experiment in a line: Antiviral activity against Influenza A virus H3N2 infected MDCK cells assessed as reduction of virus-induced cytopathic effect after 3 days by colorimetric formazan-based MTS assay. The format is functional, organism-based. The settings on record: 72 h. Summed up: as §1
The next data set relates to CCRF-CEM. The experiment in a line: Cytotoxicity against Homo sapiens (human) CEM cells assessed as growth inhibition after 72 hr by coulter counter analysis. The format is functional, cell-based. Summed up: as §4
A further data set deals with Punta Toro virus. Briefly: Antiviral activity against Punta Toro virus infected in African green monkey Vero cells assessed as reduction of virus-induced cytopathic effect after 3 days by colorimetric formazan-based MTS assay. Type of data set: functional, organism-based. Particulars: 72 h. Summed up:
as §1

In data set [14] the test system is Coxsackievirus B4. The experiment in a line: Antiviral activity against Human coxsackievirus B4 infected African green monkey Vero cells assessed as reduction of virus-induced cytopathic effect after 3 days by colorimetric formazan-based MTS assay. Type of data set: functional, organism-based. The settings on record: Enterovirus B, 72 h. Summed up:
as §1

In another data set the test system is Escherichia coli. The experiment in a line: Antibacterial activity against Escherichia coli assessed as growth inhibition at 50 ug/ml by cup-plate method (reference value: 8 to 10 mm). Particulars: read-out: DIZ. Type of data set: functional.
The next data set has as its system Salmonella typhi. The experiment in a line: Antibacterial activity against Salmonella enterica subsp. enterica serovar Typhi assessed as growth inhibition at 50 ug/ml by cup-plate method (reference value: 8 to 10 mm). The format is functional. Particulars: read-out: DIZ.
A further data set relates to Klebsiella pneumoniae. Briefly: Antibacterial activity against Klebsiella pneumoniae assessed as growth inhibition at 50 ug/ml by cup-plate method (reference value: 8 to 10 mm). The format is functional. The settings on record: read-out: DIZ.
Another data set deals with Respirovirus muris. Briefly: Antiviral activity against Sendai virus infected African green monkey Vero cells assessed as reduction of virus-induced cytopathic effect after 3 days by colorimetric formazan-based MTS assay. The format is functional, organism-based. The settings on record: 72 h.
A further data set concerns Staphylococcus aureus. Briefly: Antibacterial activity against Staphylococcus aureus assessed as growth inhibition at 50 ug/ml by cup-plate method (reference value: 8 to 10 mm). The settings on record: read-out: DIZ. Type of data set: functional.
Data set [15] has as its system Vesicular stomatitis virus. Briefly: Antiviral activity against Vesicular stomatitis virus infected human HEL cells assessed as reduction of virus-induced cytopathic effect after 3 days by colorimetric formazan-based MTS assay. The format is functional, organism-based. The settings on record: 72 h. Summed up: as §1
The test system of another data set is Vaccinia virus. Briefly: Antiviral activity against Vaccinia virus infected human HEL cells assessed as reduction of virus-induced cytopathic effect after 3 days by colorimetric formazan-based MTS assay. The format is functional, organism-based. The settings on record: Orthopoxvirus vaccinia, 72 h. Summed up: as §1
The test system of data set [16] is Respiratory syncytial virus. The experiment in a line: Antiviral activity against Respiratory syncytial virus infected human HeLa cells assessed as reduction of virus-induced cytopathic effect after 3 days by colorimetric formazan-based MTS assay. The format is functional, organism-based. Particulars: 72 h. Summed up: as §1

As for `CCN(CC)CN1C(=O)/C(=N/NC(=S)Nc2ccc(OC)cc2)c2ccccc21`, the EC50 was above 4 µM in data set [1]; above 20000 nM with Human alphaherpesvirus 2; above 0.8 µM in data set [3]; above 0.8 µM in the data set on Felid alphaherpesvirus 1; above 0.8 µM with Influenza B virus; above 800 nM with Human respirovirus 3. Further, the EC50 with Coxsackievirus B4 [9] is above 4 µM; in data set [10], above 800 nM; in the data set on Human alphaherpesvirus 1 [11], above 20 µM; in the data set on Human alphaherpesvirus 1 [12], above 20 µM; in the data set with Influenza A virus, above 0.8 µM; in the data set on Influenza A virus H3N2, above 800 nM. The EC50 with Punta Toro virus was above 0.8 µM; with Coxsackievirus B4 [14], above 0.8 µM; in the data set on Respirovirus muris, above 0.8 µM; in data set [15], above 20 µM; in the data set with Vaccinia virus, above 20 µM; in [16] it was above 4 µM. The figures for the CC50 (with HeLa; in data set [4] (crfk); in the data set with MDCK) were above 100 µM, 3.5 µM and 9.2 µM, respectively. In addition, the MCC in data set [2] was at least 4 µM; in data set [5], 4 µM; in data set [8] it was 100 µM; in data set [13], 4 µM. Besides, the zone of inhibition at 50 µg/mL in the data set on Candida albicans worked out at 11 mm; in the data set with Proteus vulgaris, 21 mm; in the data set on Aspergillus niger it was 11 mm; in the data set with Bacillus subtilis, 11 mm; with Escherichia coli, 11 mm; in the data set with Salmonella typhi it was 21 mm. Further, the zone of inhibition at 50 µg/mL in the data set with Klebsiella pneumoniae and in the data set on Staphylococcus aureus was 11 mm throughout. The IC50 in the data set with L1210 amounted to 2400 nM; in the data set on CCRF-CEM, 1900 nM. For the same molecule, the TIME in data set [6] came to 0.0343 h. Moreover, the inhibition in data set [7] was found to be 35.7%.
Consider `N[C@@H](Cc1ccc(N(CCCl)CCCl)cc1)C(=O)O`, for which the IC50 is 3200 nM with L1210 and 2200 nM in the data set on CCRF-CEM.
As for `Nc1ccn(C[C@@H](CO)OCP(=O)(O)O)c(=O)n1` [CIDOFOVIR], the EC50 was 1500 nM in the data set on Human alphaherpesvirus 2, 5 µM with Human alphaherpesvirus 1 [11], 6 µM in the data set with Human alphaherpesvirus 1 [12] and above 250 µM in [15]. The MCC in [8] was above 250 µM.
`Nc1ncnc2c1ncn2C[C@H](O)CO` [(S)-DHPA]: the EC50 (in data set [1]; in the data set with Coxsackievirus B4 [9]; with Punta Toro virus; with Coxsackievirus B4 [14]; in the data set with Respirovirus muris; in [16]) was above 250 µM in each case. For the same molecule, the CC50 with HeLa was above 250 µM. For the same molecule, the MCC in data set [2] and in [13] was above 250 µM each time.
Consider `Nc1nc2c(ncn2COC(CO)CO)c(=O)[nH]1` [GANCICLOVIR], for which the EC50 is 70 nM with Human alphaherpesvirus 2; above 100 µM in data set [3]; 7.3 µM in the data set on Felid alphaherpesvirus 1; at least 20 µM with Human alphaherpesvirus 1 [12]; above 100 µM in [15]; above 100 µM in the data set with Vaccinia virus. Also, in data set [4] (CRFK cells), the CC50 was above 100 µM. Also, in [8], the MCC was above 100 µM.
With `CC(N)C12CC3CC(CC(C3)C1)C2` (stereo unspecified) [RIMANTADINE], the CC50 in the data set on MDCK is 259 µM. The MCC in data set [5] stood at 500 µM. Moreover, the results for the EC50 in the data set on Influenza B virus, in the data set on Influenza A virus and in the data set on Influenza A virus H3N2 were above 100 µM, 24.2 µM and 80 nM, respectively.

One may read the EC50 as the concentration needed to bring the measured effect to its halfway point. The term CC50 denotes the concentration at which the toxic effect on the cells reaches its halfway point. Usually IC50 stands for the point on the concentration scale where inhibition reaches its midpoint. Broadly, the inhibition is the drop in the measured response relative to a control, in per cent.
